This is one part of a sample in which hits are shown more often than they occur.
E-selectin induc – E-selectin induction on HUVECs. HUVEC E-selectin immunofluorescence imaging; normalized: neutral wells 0, TNF-alpha wells 100. AID 686992. hit rate 0.37% among 260,000. P16581. activation, % at 7.58 µM;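 active = mean E-selectin-positive cell signal at least 10% of the positive control, reached in at least 60% of replicates, without over 20% cell loss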
Target sequence (P16581 whole entry, looked up): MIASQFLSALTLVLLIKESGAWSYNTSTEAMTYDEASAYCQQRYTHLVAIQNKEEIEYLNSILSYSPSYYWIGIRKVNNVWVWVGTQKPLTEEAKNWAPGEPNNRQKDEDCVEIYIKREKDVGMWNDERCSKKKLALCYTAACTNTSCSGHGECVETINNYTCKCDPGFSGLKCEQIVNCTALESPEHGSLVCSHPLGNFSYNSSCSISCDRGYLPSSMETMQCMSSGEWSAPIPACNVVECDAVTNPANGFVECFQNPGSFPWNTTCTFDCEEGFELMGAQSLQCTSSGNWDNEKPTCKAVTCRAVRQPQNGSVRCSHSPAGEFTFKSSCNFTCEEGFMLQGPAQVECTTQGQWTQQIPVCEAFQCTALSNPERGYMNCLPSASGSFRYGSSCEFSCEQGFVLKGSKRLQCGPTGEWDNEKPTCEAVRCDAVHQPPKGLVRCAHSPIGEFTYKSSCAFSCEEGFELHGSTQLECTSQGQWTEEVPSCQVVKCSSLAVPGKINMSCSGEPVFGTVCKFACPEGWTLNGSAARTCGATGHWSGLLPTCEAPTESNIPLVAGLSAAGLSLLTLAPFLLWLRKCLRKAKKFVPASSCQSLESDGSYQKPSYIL
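Read-out basis: % PE-positive cells; Test system: HUVEC primary endothelial cells; Technique: immunofluorescence imaging; Dosing: single-point compound dose.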
* hit, by the source's call.

SMILES	E-selectin induc
COc1ccc(C#Cc2ccc([C@H]3[C@H](CO)N4CCCCN(C(=O)Cc5ccncc5)C[C@@H]34)cc2)cc1	-1
CC(=NCCN(C)C)c1c(O)n(Cc2ccccc2)c(=O)[nH]c1=O	5
CN1C(=O)C(=Cc2cn(CC#N)c3ccccc23)C(=O)N(C)C1=O	0
CC=Cc1ccc2n(c1=O)C[C@H]1[C@H](CO)[C@@H](C(=O)OC)[C@@H]2N1C(=O)CC1CC1 (mixture of isomers)	0
CC(C)(C)c1o[nH]c(=O)c1CC(N)C(=O)O (stereo not drawn)	0
O=C(Cc1ccccn1)N1CCCCN2[C@@H](CO)[C@H](c3ccc(C#Cc4ccccc4)cc3)[C@@H]2C1	0
CCC[N+]12CCC(CC1)C(C(O)(c1ccccc1)c1ccccc1)C2 (stereo not drawn)	2
O=C(Cc1cccnc1)N1CCCCN2[C@H](CO)[C@@H](c3ccc(/C=C/c4ccccc4)cc3)[C@H]2C1	-1
CN(C)CC#Cc1ccc([C@@H]2[C@H]3CN(C(=O)Cc4ccccn4)CCCCN3[C@H]2CO)cc1	0
C=CC(C)C(C(=O)c1ccccc1)N(C)C (stereo not drawn)	3
C[C@@H]1CN([C@@H](C)CO)C(=O)c2c(c3ccccc3n2C)-c2ccccc2CO[C@H]1CN(C)C(=O)Oc1ccccc1	0
COC(=O)[C@H]1[C@H](CO)[C@H]2Cn3c(ccc(-c4ccc(OC)cc4)c3=O)[C@@H]1N2C(=O)c1ccccc1F	0
Cc1ccccc1-c1ccc([C@@H]2[C@H]3CN(C(=O)Cc4ccccn4)CCCCN3[C@H]2CO)cc1	0
COC(=O)[C@@H]1[C@@H](CO)[C@@H]2Cn3c(ccc(-c4cccc(OC)c4)c3=O)[C@H]1N2C(=O)c1cnccn1	0
COc1ccc(-c2ccc([C@H]3[C@@H](CO)N4CCCCN(C(=O)Cc5ccccc5)C[C@@H]34)cc2)cc1	-1
C/C=C/c1ccc(C2[C@@H]3CN(C(=O)C4CCOCC4)C[C@H]2N3)cc1 (stereo partly drawn)	0
CCC(=Nc1ccc(OC)cc1OC)c1c(O)n(C2CCCCC2)c(=O)[nH]c1=O	-1
CC(=NCCCn1ccnc1)c1c(O)n(C2CCCCC2)c(=O)[nH]c1=O	-2
COC(=O)[C@H]1[C@H](CO)[C@H]2Cn3c(ccc(C4=CCCC4)c3=O)[C@@H]1N2CC1CCCC1	1
CN1C(=O)C(=Cc2cn(CC(=O)N3CCCC3)c3ccccc23)C(=O)N(C)C1=O	0
CC(C)N(C(=O)CCl)c1ccccc1	83*
NC(C(=O)O)c1cc(=O)[nH]o1 (stereo not drawn)	84*
COc1ccc(-c2ccc3n(c2=O)C[C@H]2[C@H](CO)[C@@H](C(=O)O)[C@@H]3N2C(=O)c2ccccc2F)cc1	0
CCN1/C(=C/C=C/C2=[N+](CC)c3ccccc3C2(C)C)C(C)(C)c2ccccc21	131*
C=CCn1c(O)c(C(C)=NCCCN(C)C)c(=O)[nH]c1=O	50*
SMILES	E-selectin induc
CN1C(=O)C(=Cc2coc3ccccc3c2=O)C(=O)N(C)C1=O	36*
c1cc(-c2ccc(C3[C@H]4CNC[C@@H]3N4CC3CC3)cc2)ccn1 (stereo partly drawn)	1
CCCC[N+]12CCC(CC1)C(C(O)(c1ccccc1)c1ccccc1)C2 (stereo not drawn)	53*
COCC#Cc1ccc([C@@H]2[C@@H](CO)N3CCCCN(C(=O)Cc4ccccn4)C[C@@H]23)cc1	0
CCCCN1C(=O)NC(=O)C2(Cc3c(nc4ccccn4c3=O)N3CCc4ccccc4C32)C1=O (stereo not drawn)	-3
CCC(=NCCN1CCOCC1)c1c(O)n(C2CCCCC2)c(=O)[nH]c1=O	30*
Cc1cccn2c(=O)c3c(nc12)N1CCCCCC1C1(C3)C(=O)N(C)C(=O)N(C)C1=O (stereo not drawn)	55*
O=C(Cc1ccccc1)N1CC2(C1)[C@H](c1ccccc1)[C@@H](CO)N2Cc1cccc(F)c1	0
C[C@H]1CN([C@@H](C)CO)C(=O)CCCn2cc(nn2)CO[C@H]1CN(C)C(=O)Oc1cccc2ccccc12	0
O=C(Cc1ccccn1)N1CCCCN2[C@H](CO)[C@@H](c3ccc(C#Cc4ccccc4)cc3)[C@H]2C1	0
C[C@H]1CN([C@@H](C)CO)C(=O)c2c(c3ccccc3n2C)-c2ccccc2CO[C@H]1CN(C)C(=O)Oc1ccccc1	0
CC=Cc1ccc2n(c1=O)C[C@@H]1[C@@H](CO)[C@H](C(=O)O)[C@H]2N1S(=O)(=O)c1ccccc1C (mixture of isomers)	0
COC(=O)[C@H]1[C@H](CO)[C@H]2Cn3c(ccc(C4=CCCC4)c3=O)[C@@H]1N2C(=O)C1CCCCC1	0
C[C@@H]([C@@H](O)c1ccccc1)N(C)C(=O)Cc1ccccc1	1
C=CCn1c(O)c(C(C)=NCCC(c2ccccc2)c2ccccc2)c(=O)[nH]c1=O	0
